In ChEMBL document CHEMBL1128471, “Reversible inhibitors of the gastric (H+/K+)-ATPase. 4. Identification of an inhibitor with an intermediate duration of action” (J Med Chem, 1995):
pIC50: −log10 of the molar value.

Legend:
[1] = biological target: T1, Potassium-transporting ATPase (Rattus norvegicus) (UniProt P09626+P18598); assay: Inhibition of pentagastrin-stimulated gastric acid secretion at a single dose of 10 umol/kg.; assay type: functional; conditions: Stomach
In short: (§1)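 Anesthetized, lumen-perfused rats were given pentagastrin to stimulate gastric acid secretion, and compounds were given iv. The value is an ED50 (µmol/kg iv) with 95% confidence limits, or percent inhibition ± SEM at a single 10 µmol/kg iv dose.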

[2] = biological target: T2, Potassium-transporting ATPase (Sus scrofa) (UniProt P18434+P19156); assay: (§2) Inhibition of K+ -stimulated gastric ATPase activity was measured using lyophilized gastric vesicles at pH 7; assay type: tissue-based; set-up: concentration or dose not given beside the values; conditions: Stomach; concentration not given here
In short: (§3)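 K+-stimulated ATPase activity was measured in lyophilized (permeabilized) gastric vesicles at pH 7. The value is an IC50, or percent inhibition at the stated concentration where no IC50 could be determined.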

[3] = biological target: T1, Potassium-transporting ATPase (Rattus norvegicus); assay: (§4) Inhibition of pentagastrin-stimulated gastric acid secretion in the anesthetized rat after iv administration; assay type: functional, organism-based; conditions: Stomach; in short: as §1
Canis familiaris [4] = assay: Mean percent peak inhibition of histamine-stimulated gastric acid secretion in the heidenhain pouch dog following a single dose of 1 umol/kg through iv administration.; assay type: functional; conditions: Canis lupus familiaris, Stomach
[5] = biological target: Potassium-transporting ATPase (Sus scrofa, UniProt P19156); assay: as §2; assay type: tissue-based, Stomach; in short: as §3
Potassium-transporting ATPase (Sus scrofa, UniProt P19156), sequence (P18434 whole entry): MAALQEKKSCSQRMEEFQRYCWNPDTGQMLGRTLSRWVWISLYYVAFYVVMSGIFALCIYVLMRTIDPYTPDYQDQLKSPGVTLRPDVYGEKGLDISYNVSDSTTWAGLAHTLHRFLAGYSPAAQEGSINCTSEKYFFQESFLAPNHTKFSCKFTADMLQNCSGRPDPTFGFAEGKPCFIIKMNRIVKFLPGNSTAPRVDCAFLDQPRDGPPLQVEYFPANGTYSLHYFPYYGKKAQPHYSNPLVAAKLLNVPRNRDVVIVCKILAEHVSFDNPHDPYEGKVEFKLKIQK
Potassium-transporting ATPase (Sus scrofa, UniProt P19156), sequence (P19156 whole entry): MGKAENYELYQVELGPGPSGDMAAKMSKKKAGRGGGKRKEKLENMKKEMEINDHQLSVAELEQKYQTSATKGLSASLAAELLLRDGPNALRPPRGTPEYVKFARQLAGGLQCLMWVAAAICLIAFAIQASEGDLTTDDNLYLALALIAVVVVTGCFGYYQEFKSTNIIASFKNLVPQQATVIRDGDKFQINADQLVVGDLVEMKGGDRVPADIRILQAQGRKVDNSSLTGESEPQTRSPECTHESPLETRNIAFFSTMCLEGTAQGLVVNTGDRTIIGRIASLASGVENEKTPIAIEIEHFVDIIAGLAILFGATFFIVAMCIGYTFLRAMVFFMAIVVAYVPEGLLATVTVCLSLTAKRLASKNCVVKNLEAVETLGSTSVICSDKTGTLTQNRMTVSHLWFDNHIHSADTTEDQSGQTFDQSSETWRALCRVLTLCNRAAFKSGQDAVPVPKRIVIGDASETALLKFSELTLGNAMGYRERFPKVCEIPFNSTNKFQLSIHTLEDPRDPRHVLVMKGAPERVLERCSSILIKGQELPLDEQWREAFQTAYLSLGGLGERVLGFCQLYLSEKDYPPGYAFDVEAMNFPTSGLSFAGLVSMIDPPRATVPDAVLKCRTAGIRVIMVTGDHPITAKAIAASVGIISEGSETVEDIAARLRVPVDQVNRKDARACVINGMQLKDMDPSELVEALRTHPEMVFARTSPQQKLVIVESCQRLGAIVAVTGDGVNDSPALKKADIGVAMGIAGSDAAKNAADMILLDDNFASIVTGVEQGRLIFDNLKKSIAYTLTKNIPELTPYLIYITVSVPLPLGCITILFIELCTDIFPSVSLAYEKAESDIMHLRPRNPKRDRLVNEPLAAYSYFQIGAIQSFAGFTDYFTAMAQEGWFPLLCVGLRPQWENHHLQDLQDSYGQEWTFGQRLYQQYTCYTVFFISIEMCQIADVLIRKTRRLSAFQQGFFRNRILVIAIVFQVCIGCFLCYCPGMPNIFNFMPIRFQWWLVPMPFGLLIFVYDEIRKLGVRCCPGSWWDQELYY

Canis familiaris [6] = assay: Mean percent peak inhibition of histamine-stimulated gastric acid secretion in the heidenhain pouch dog following a single dose of 4 umol/kg through oral administration.; assay type: functional; conditions: Canis lupus familiaris, Stomach
[7] = biological target: T3, Potassium-transporting ATPase (Sus scrofa, UniProt P18434+P19156); assay: Inhibition of K+ -stimulated gastric ATPase activity was measured using lyophilized gastric vesicles at pH 7; Insoluble; assay type: tissue-based, Stomach
T3 sequence (P18434 whole entry): as the sequence (P18434 whole entry) above
T3 sequence (P19156 whole entry): as the sequence (P19156 whole entry) above

Rattus norvegicus [8] = assay: Inhibition of pentagastrin-stimulated gastric acid secretion in the anesthetized rat, ED50 (umol/kg iv) with 95% confidence limits.; assay type: functional; conditions: Stomach; in short: as §1
[9] = biological target: T2, Potassium-transporting ATPase (Sus scrofa); assay: as §2; assay type: tissue-based; conditions: Stomach; concentration not given here; in short: as §3
[10] = biological target: T3, Potassium-transporting ATPase; assay: as §2; assay type: tissue-based, Stomach; in short: as §3
Rattus norvegicus [11] = assay: Inhibition of pentagastrin-stimulated gastric acid secretion in the anesthetized rat at a single dose of 10 umol/kg iv; Insoluble; assay type: functional, organism-based; conditions: Stomach; in short: as §1
[12] = biological target: T2, Potassium-transporting ATPase (Sus scrofa); assay: Inhibition of K+ -stimulated gastric ATPase activity was measured using lyophilized gastric vesicles at pH 7 at 10; assay type: tissue-based; conditions: Stomach; concentration not given here; in short: as §3
[13] = biological target: T2, Potassium-transporting ATPase (Sus scrofa); assay: Inhibition of K+ -stimulated gastric ATPase activity was measured using lyophilized gastric vesicles at pH 7 at 100; assay type: tissue-based; conditions: Stomach; concentration not given here; in short: as §3
Rattus norvegicus [14] = assay: as §4; assay type: functional, Stomach; in short: as §1

SMILES | ED50 [3] [µmol/kg] | pIC50 [5] | inhibition in vivo at 1 µmol/kg (Canis familiaris [4]) [%] | inhibition in vivo at 4 µmol/kg (Canis familiaris [6]) [%] | also measured
CCCC(=O)c1cnc2c(C)cccc2c1Nc1ccccc1F |  |  |  |  | inhibition [1]: 29%; inhibition [2]: 53%
CCCC(=O)c1cnc2c(OC)cccc2c1Nc1ccc(O)c(CN(C)C)c1 |  |  |  |  | inhibition [2]: 35%
CCCC(=O)c1cnc2c(OC)cccc2c1Nc1ccc(N2CCCC2)cc1C |  |  |  |  | inhibition [1]: 0%; inhibition [2]: 5%
CCCC(=O)c1cnc2c(C)cccc2c1Nc1ccccc1CC | 3.05 | 5.54 | 66 |  | 
CCCC(=O)c1cnc2c(CO)cccc2c1Nc1ccc(O)cc1C | 2.09 |  | 64 | 29 | 
CCCC(=O)c1cnc2c(OC)cccc2c1Nc1cc(C)c(O)c(C)c1 |  |  |  |  | IC50 [7]: Insoluble
CCCC(=O)c1cnc2c(C3CO3)cccc2c1Nc1ccccc1C (stereo not drawn) |  | 5.52 | 53 |  | ED50 (Rattus norvegicus [8]): 3.1 µmol/kg
CCCC(=O)c1cnc2c(CO)cccc2c1Nc1ccccc1C | 1.72 |  | 39 | 56 | 
CCCC(=O)c1cnc2c(C)cccc2c1Nc1cc(OC)ccc1OC |  |  |  |  | inhibition [1]: 28%; inhibition [2]: 29%
CCCC(=O)c1cnc2c(OCCOC)cccc2c1Nc1ccccc1C | 2.75 |  | 51 | 81 | 
CCCC(=O)c1cnc2c(C(C)O)cccc2c1Nc1ccc(O)cc1C (stereo not drawn) | 2.74 | 7.21 | 30 |  | 
CCCC(=O)c1cnc2c(OCCOCCOCCO)cccc2c1Nc1ccccc1C |  |  | 20 | 78 | 
CCCC(=O)c1cnc2c(OC)cccc2c1Nc1ccc(O)c(Cl)c1 |  |  |  |  | inhibition [2]: 16%
CCCC(=O)c1cnc2c(CCCO)cccc2c1Nc1ccccc1C |  | 5.59 |  | 48 | inhibition [1]: 63%
CCCC(=O)c1cnc2c(OC)cccc2c1Nc1cc(F)cc(F)c1 |  |  |  |  | inhibition [2]: 63%
Cc1cc(F)ccc1Nc1c(C(=O)C(C)C)cnc2c(CO)cccc12 | 3.57 |  | 59 | 42 | 
CCCC(=O)c1cnc2c(OCCO)cccc2c1Nc1ccc(F)cc1C | 2.92 |  | 44 | 80 | 
CCCC(=O)c1cnc2c(C)cccc2c1Nc1ccccc1C | 3.12 | 5.52 | 38 |  | 
CCCC(=O)c1cnc2c(C)cccc2c1Nc1ccc(Cl)cc1Cl |  |  |  |  | inhibition [2]: 31%
CCCC(=O)c1cnc2c(OC)cccc2c1Nc1ccc(OC)cc1C | 7.61 | 5.90 | 71 |  | 
CCCC(=O)c1cnc2c(OC)cccc2c1Nc1ccc(CO)cc1 |  |  |  |  | inhibition [2]: 38%
CCCC(=O)c1cnc2c(OC)cccc2c1Nc1ccc(OC(C)=O)cc1C |  |  |  | 44 | inhibition [9]: 25%
CCCC(=O)c1cnc2c(C3OC3CO)cccc2c1Nc1ccccc1C (stereo in doubt; 29a) |  |  |  |  | pIC50 [10]: 5.51

SMILES | ED50 [3] [µmol/kg] | pIC50 [5] | inhibition in vivo at 1 µmol/kg (Canis familiaris [4]) [%] | inhibition in vivo at 4 µmol/kg (Canis familiaris [6]) [%] | also measured
CCCC(=O)c1cnc2c(OC)cccc2c1Nc1ccc([N+](=O)[O-])cc1C |  |  |  |  | inhibition [9]: 17%
CCCC(=O)c1cnc2c(C)cccc2c1Nc1ccc(Cl)cc1C |  |  |  |  | inhibition [2]: 15%
CCCC(=O)c1cnc2c(OCCCNC(C)=O)cccc2c1Nc1c(C)cccc1C |  | 5.74 | 86 | 40 | inhibition [1]: 75%
CCCC(=O)c1cnc2c(OC)cccc2c1Nc1c(C)cc(O)cc1C | 6.4 | 6.30 | 32 | 25 | 
CCCC(=O)c1cnc2c(OC)cccc2c1Nc1ccc(O)c(F)c1 |  |  |  |  | inhibition [2]: 40%
CCC(=O)c1cnc2c(CO)cccc2c1Nc1ccccc1C |  | 6.42 | 83 | 35 | inhibition [1]: 74%
CCCC(=O)c1cnc2ccc(-c3ccccc3)cc2c1Nc1ccccc1C |  |  |  |  | inhibition [12]: 35%; inhibition (Rattus norvegicus [11]): Insoluble
CCCC(=O)c1cnc2c(OC)cccc2c1Nc1ccc(O)cc1C | 1.98 | 6.68 | 76 | 46 | 
CCCC(=O)c1cnc2c(C(C)O)cccc2c1Nc1ccccc1C (stereo not drawn) | 3.69 | 6.43 | 46 | 49 | 
CCC(=O)c1cnc2c(OCCO)cccc2c1Nc1ccc(F)cc1C | 2.85 | 5.70 | 58 | 72 | 
CCCC(=O)c1cnc2c(C)cccc2c1Nc1ccc(OC)cc1OC | 3.9 | 5.62 | 41 |  | 
Cc1cc(F)ccc1Nc1c(C(=O)C(C)C)cnc2c(OCCO)cccc12 | 4.2 | 5.80 | 66 | 75 | 
CCCC(=O)c1cnc2cc(OC)ccc2c1Nc1ccccc1C |  |  |  |  | inhibition [12]: 41%; inhibition [1]: 28%
CCCC(=O)c1cnc2c(OC)cccc2c1Nc1ccc(OC(=O)C(C)C)cc1C |  |  |  | 25 | inhibition [9]: 44%
CCCC(=O)c1cnc2c(OCCOCCO)cccc2c1Nc1ccccc1C | 1.89 |  | 52 |  | 
CCCC(=O)c1cnc2c(C)cccc2c1Nc1cc(C)ccc1OC |  |  |  |  | inhibition [2]: 56%
CCCC(=O)c1cnc2c(OC)cccc2c1Nc1ccc(OC(=O)CC)cc1C |  | 4.72 |  | 45 | 
CCCC(=O)c1cnc2c(OC)cccc2c1Nc1ccccc1C | 2.6 | 5.77 | 67 | 83 | 
CCCC(=O)c1cnc2cc(CO)ccc2c1Nc1ccccc1C |  |  |  |  | inhibition [13]: 44%
CCC(=O)c1cnc2c(OCCOC)cccc2c1Nc1ccc(F)cc1C |  | 5.70 | 36 | 94 | Inhibition (Rattus norvegicus [14]): 70%
Cc1ccccc1Nc1c(C(=O)C(C)C)cnc2c(OCCO)cccc12 | 2.07 | 6.00 | 56 | 54 | 
CCCC(=O)c1cnc2c(F)cccc2c1Nc1ccc(O)cc1C | 4.66 | 6.15 | 31 | 17 | 
CCCC(=O)c1cnc2c(OC)cccc2c1Nc1cc(F)c(O)c(F)c1 |  |  |  |  | inhibition [2]: 11%

More lines, main results first:

ED50 [3] [µmol/kg] | pIC50 [5] | SMILES | inhibition in vivo at 1 µmol/kg (Canis familiaris [4]) [%] | inhibition in vivo at 4 µmol/kg (Canis familiaris [6]) [%] | also measured
2.35 | 6.05 | CCCC(=O)c1cnc2c(OC)cccc2c1Nc1ccccc1CC | 77 | 85 | 
5.24 | 5.80 | CCCC(=O)c1cnc2c(OC)cccc2c1Nc1c(C)cccc1C | 62 | 75 | 
 | 5.85 | CCCC(=O)c1cnc2c(OC)cccc2c1Nc1cccc(C)c1C | 77 | 67 | inhibition [1]: 60%
3.61 | 5.85 | COCCOc1cccc2c(Nc3ccccc3C)c(C(=O)C(C)C)cnc12 | 65 | 86 | 
1.92 | 6.11 | CCC(=O)c1cnc2c(OCCOC)cccc2c1Nc1ccccc1C | 80 | 66 | 
2.88 | 5.51 | CCCC(=O)c1cnc2c(C)cccc2c1Nc1c(C)cccc1C | 45 |  | 
5.6 |  | CCCC(=O)c1cnc2c(OC)cccc2c1Nc1c(C)ccc(O)c1C | 36 |  | inhibition [2]: 35%
2.9 | 5.70 | CCCC(=O)c1cnc2c(Oc3cnccn3)cccc2c1Nc1ccccc1C | 49 | 43 | 
1.72 | 6.12 | CCC(=O)c1cnc2c(OCCO)cccc2c1Nc1ccccc1C | 82 | 82 | 
 | 5.23 | CCCC(=O)c1cnc2c(C(=O)O)cccc2c1Nc1ccccc1C |  |  | inhibition (Rattus norvegicus [11]): Insoluble
3.9 | 5.64 | CCCC(=O)c1cnc2c(OC)cccc2c1Nc1ccc(F)cc1C | 36 | 64 | 
2.91 | 5.46 | CCCC(=O)c1cnc2c(OCCOC)cccc2c1Nc1ccc(F)cc1C | 65 | 46 | 
 | 6.74 | CCC(=O)c1cnc2c(CO)cccc2c1Nc1ccc(O)cc1C | 59 | 24 | inhibition [1]: 90%
3.56 | 5.82 | CCCC(=O)c1cnc2c(OC)cccc2c1Nc1ccccc1OC | 73 | 18 | 
1.72 | 7.44 | Cc1cc(O)ccc1Nc1c(C(=O)C(C)C)cnc2c(CO)cccc12 | 47 |  | 
2.4 |  | CCCC(=O)c1cnc2c(OCCO)cccc2c1Nc1ccccc1C | 64 | 96 | 
10.8 | 5.51 | CCCC(=O)c1cnc2c(OC)cccc2c1Nc1c(C)cc(C)cc1C |  |  | 
